From PubChem BioAssay
MC4R antag cAMP – antagonists of human melanocortin 4 receptor (MC4R); P32245; MC4R-expressing cells, MTII-stimulated cAMP, LANCE TR-FRET; inhibition, % at 6.5 µM; 360,000 compounds, 0.48% hits; AID 540295;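 active = inhibition above its plate's cutoff, the mean of tested wells on that plate plus 3 SD, cut at about 29% in these data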;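 note: 0% = Melanotan II alone and 100% = Melanotan II plus saturating MCL0020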
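system = U2OS cells with stable human MC4R expression | also added = Melanotan II challenge after compound preincubation | dosing = one concentration, 6.5 µM nominal | incubation = compound 30 min, challenge 1 h, detection 1 h | measured by = TR-FRET with Eu-cAMP and labeled anti-cAMP, 671 nm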
HTR5A inv ag – inverse agonist of human HTR5A in OPRM1-OPRD1 counter-screen; inhibition, % at 9.3 µM; P47898; HTR5A cell line, luminescence, inverse agonism; 340,000 compounds, 0.083% hits; in the data active = inhibition mostly above about 23%, no sharp cut-off; inactive = mostly below about 18%;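 note: 0% = cells with DMSO and 100% = no-cell wells with DMSO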
Target sequence (P47898 whole entry, looked up): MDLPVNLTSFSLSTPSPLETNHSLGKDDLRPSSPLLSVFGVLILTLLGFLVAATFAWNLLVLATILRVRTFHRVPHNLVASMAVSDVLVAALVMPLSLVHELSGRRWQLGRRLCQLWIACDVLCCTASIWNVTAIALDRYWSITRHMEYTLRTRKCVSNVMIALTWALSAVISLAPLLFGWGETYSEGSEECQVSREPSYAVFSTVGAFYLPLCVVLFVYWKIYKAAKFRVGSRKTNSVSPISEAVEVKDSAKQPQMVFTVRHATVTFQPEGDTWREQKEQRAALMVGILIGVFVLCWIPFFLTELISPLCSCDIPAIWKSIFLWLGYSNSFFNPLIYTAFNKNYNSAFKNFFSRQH
OPRM1-OPRD1 inv – mu-delta opioid heterodimer inverse agonism. cell-based MOR-DOR heterodimer luminescence. inhibition, % at 9.3 µM. AID 504357. 340,000 compounds, 0.21% hits; in the data active = inhibition above about 22%, passing the limit was not always enough;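 note: 0% = cells with DMSO and 100% = wells without cells with DMSO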
MC4R ag barr – agonists of human melanocortin 4 receptor (MC4R) beta-arrestin; P32245; U2OS MC4R beta-arrestin complementation, luminescence; percent of melanotan II response, DMSO zero; activation, % at 8.9 µM; 360,000 compounds, 0.98% hits;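 active = activation above a per-plate cutoff, the mean activation of sample wells on that plate plus 3 SD, cut at about 8% in these data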
OPRM1-OPRD1 ag – agonists of human mu-delta opioid receptor heterodimerization; P35372+P41143; cells, OPRM1-OPRD1 heterodimerization, luminescence; activation, % at 9.3 µM; 340,000 compounds, 0.3% hits; in the data active = activation above about 18%;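 note: 0% = vehicle-treated cells and 100% = reference agonist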
HTR5A ag – counter-screen for OPRM1-OPRD1 agonists: human HTR5A agonism; P47898; HTR5A agonist assay, luminescence, cell-based; activation, % at 9.3 µM; 340,000 compounds, 0.61% hits; in the data active = activation mostly above about 9.5%, no sharp cut-off; inactive = mostly below about 7.6%;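 note: 0% = cells with vehicle only and 100% = reference agonist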
MC4R barr conf – human MC4R beta-arrestin agonism confirmation. shares compounds with MC4R ag barr. U2OS MC4R beta-arrestin recruitment, luminescence; scaled DMSO 0%, Melanotan II 100%. activation, % at 8.9 µM. 2,400 compounds, 31% hits;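 active = mean activation across replicates above the hit cutoff set in the earlier primary screen, cut at about 8% in these data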
MOR DOR agonist – counter-screen for MC4R agonists: agonists of mu-delta opioid heterodimer | shares compounds with MC4R ag barr | U2OS PathHunter beta-arrestin, beta-gal luminescence; percent of deltorphin B response, DMSO zero | activation, % at 9.2 µM | 2,400 compounds, 5.8% hits | AID 602194;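 active = mean activation across replicates exceeds the hit threshold derived in the earlier primary screen, cut at about 18% in these data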;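 note: 100% = deltorphin B at 0.9 µM final and 0% = DMSO alone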
* hit, by the source's call; · = not tested or not shown. Rows were chosen to be rich in hits. Some 2.4% of all compounds tested hit in one or more screens of this group.

SMILES	MC4R antag cAMP	HTR5A inv ag	OPRM1-OPRD1 inv	MC4R ag barr	OPRM1-OPRD1 ag	HTR5A ag	MC4R barr conf	MOR DOR agonist
COC(=O)c1ccccc1NC(=O)NCc1ccncc1	7	10	13	-1	-2	4	·	·
Cc1ccc(CNC(=S)Nc2ccc(C)c([N+](=O)[O-])c2)cc1	2	1	-8	13*	1	0	0	7
O=C(c1ccccc1)c1ccc2ccccc2c1	5	0	-17	4	3	0	·	·
CCC12CCCN3CCC4(C(=C(C(=O)OC)C1)Nc1ccccc14)C32 (stereo unspecified)	-9	-5	-20	10*	4	7	6	11
Cc1ccc(NC(=O)c2ccc(-c3nn(C)c(=O)c4ccccc34)cc2)cc1	10	-23	0	22*	0	9	-1	2
CCOc1ccccc1Nc1nc2ccccc2n2cnnc12	2	1	21	0	-4	0	·	·
O=C1NC2(NN1c1ccccc1)C1CC3CC(C1)CC2C3 (stereo unspecified)	15	20	-23	18*	4	-7	3	5
CN(C)C(CNC(=O)c1ccc(S(=O)(=O)Nc2ccccc2F)cc1)c1ccccc1 (stereo unspecified)	-3	16	14	-2	-3	-1	·	·
c1ccc(COc2cccc(-c3cc4nc(NCCN5CCOCC5)ccn4n3)c2)cc1	3	·	·	0	·	·	·	·
CC1=C(C(=O)N2CCOCC2)CC(CC(=O)NCCCCc2ccccc2)C(=O)N1CCC1=CCCCC1 (stereo unspecified)	7	·	·	0	·	·	·	·
CC1=C(SCCC#N)S/C(=C2\SC(C)=C(SCCC#N)S2)S1	-5	12	9	19*	-2	1	6	7
COc1cc(COc2ccc(-c3nnco3)cc2)ccc1OC(F)F	2	4	-32	12*	6	0	7	8
Cc1sc2nc(CN3CCOCC3)nc(NS(=O)(=O)c3cc(Cl)ccc3Cl)c2c1C	3	21	5	-1	-1	1	·	·
Cc1ccc(Cn2ccc(NC(=O)c3cc(-c4ccccc4)on3)n2)cc1	6	2	13	11*	-3	4	-4	3
COc1ccc(N=C2C(=O)N3CCCc4cccc2c43)cc1	3	27	22	-1	-5	4	·	·
Cc1ccc(C(=O)NCCc2cc3ccc(C)c(C)c3[nH]c2=O)cc1[N+](=O)[O-]	7	-1	8	9.6*	-1	0	1	3
CCN1CCN(Cc2ccc(NC(=O)c3cc(NC(=O)C(=O)c4c[nH]c5ccccc45)cc(OC)c3)cc2C(F)(F)F)CC1	3	7	-21	24*	4	-3	22*	9
CN1CCN(c2ccc(S(=O)(=O)N3CCCCC3)cc2NC(=O)/C=C/c2ccc(Cl)c([N+](=O)[O-])c2)CC1	8	12	-8	-2	1	-4	·	·
CCCCC(=O)Nc1sc2c(c1C(=O)OCC)CCC(C=O)=C2Cl	15	4	-5	10*	1	12*	7	5
O=C(CCCOC(=O)c1ccc(O)cc1O)c1ccc(Br)cc1	5	-24	-42	10*	6	9	8.7*	7
COc1ccc(C(CNC(=O)c2oc3ccc(F)cc3c2C)N2CCCCC2)cc1 (stereo unspecified)	7	-9	-11	-3	2	2	·	·
COc1ccc(C(CNC(=O)c2cccc(S(=O)(=O)Nc3ccc(F)cc3)c2)N(C)C)cc1 (stereo unspecified)	3	10	-20	-3	4	-4	·	·
O=C1OC(c2ccccc2)(c2cc(Br)ccc2O)c2ccccc21 (stereo unspecified)	7	-11	-49	21*	10	3	20*	9
Cc1ccc(N2C(=O)/C(=C/c3cccnc3)SC2=S)cc1	3	-3	5	15*	-1	1	8	4
Cc1cccc(-c2nsc(SCC(=O)Nc3ccc4c(c3)OCO4)n2)c1	4	-12	-10	3	2	7	·	·
SMILES	MC4R antag cAMP	HTR5A inv ag	OPRM1-OPRD1 inv	MC4R ag barr	OPRM1-OPRD1 ag	HTR5A ag	MC4R barr conf	MOR DOR agonist
Cc1ccc(NC(=O)c2sc(N)nc2-c2ccccc2)cc1C	2	7	8	0	-2	-3	·	·
Cc1ccc(N2CC(O)=C(c3nc4ccccc4c(=O)[nH]3)C2=N)cc1C	4	12	1	0	0	-5	·	·
Cc1cc(OCCN2CCC(Cc3ccccc3)CC2)ccc1[N+](=O)[O-]	12	6	-31	14*	6	-2	4	9
CC(=O)c1ccc(NC(=O)CN2CCOCC2)cc1	5	5	5	0	-1	-1	·	·
COc1ccc(OC)c(NC(=O)c2cc(-c3cc(C)ccc3O)n[nH]2)c1	0	-26	-86	10*	16	7	2	15
O=C(NCC(O)CN1CCOCC1)c1ccc([N+](=O)[O-])cc1 (stereo unspecified)	-5	-3	17	0	-4	-4	·	·
CN(C)S(=O)(=O)c1cccc(C(=O)Nc2ccccc2C(=O)NC2CC2)c1	1	-12	20	0	-4	3	·	·
Cc1ccc2sc(N(CCCN(C)C)C(=O)c3ccc(Br)s3)nc2c1C	-2	-11	-50	22*	9	4	19*	11
COc1ccc(C2CC(c3c(O)cc(C)oc3=O)=NCCS2)c(OC)c1 (stereo unspecified)	-18	-26	17	-2	-3	4	·	·
COc1ccc(C)cc1NC(=O)C(=O)NNC(=O)COc1ccc(Cl)cc1	3	16	1	-3	0	2	·	·
CCOc1ccc(/C=N/NC(=O)c2cc3c(OC)cccc3[nH]2)cc1	-8	-34	-83	11*	14	9	3	18*
CCCOc1ccc2c(c1)C(=NN=C(N)N)c1cc(OCCC)ccc1-2	7	-14	-12	14*	3	4	11*	9
CC(=O)C(C)Oc1ccc(Cc2ncc(C(F)(F)F)cc2Cl)cc1 (stereo unspecified)	0	29	-26	1	5	-1	·	·
Cc1ccc(N(CC(=O)NC(C)c2ccccc2)S(=O)(=O)c2cccs2)cc1 (stereo unspecified)	5	-13	-74	17*	13	1	-5	2
COc1cc(/C=C/C(=O)OCC(=O)NCCc2ccc(F)cc2)ccc1OC(F)F	11	-9	-17	10*	3	3	3	4
CCOC(=O)/C=C1\SC(C)C(=O)N1CC(=O)N(CCC#N)c1ccccc1 (stereo unspecified)	3	-7	17	1	-4	3	·	·
